The values that follow come from PubChem BioAssay AID624204 (Sanford-Burnham Center for Chemical Genomics, 2012).

The whole screen tested about 360,000 compounds, of which about 770 (0.21%) were called active.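 Rule for the calls: active = inhibition at least 30% at 10 µM, raw YFP signal under a set limit, fluorescence ratio 0.5 to 1.5; inactive = the rest.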 The entries come from a sample that favours actives as a whole.

Sequence of Sentrin-specific protease 1 (Homo sapiens) (Q9P0U3 419-644 limits assumed): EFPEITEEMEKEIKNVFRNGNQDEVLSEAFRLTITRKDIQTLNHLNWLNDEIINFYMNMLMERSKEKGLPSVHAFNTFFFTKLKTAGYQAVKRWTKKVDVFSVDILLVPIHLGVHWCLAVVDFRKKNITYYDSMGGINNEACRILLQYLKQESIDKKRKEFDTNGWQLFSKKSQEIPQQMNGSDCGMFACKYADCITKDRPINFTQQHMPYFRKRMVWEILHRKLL

This assay has as its target Sentrin-specific protease 1 (Homo sapiens) (UniProt Q9P0U3). Briefly: blockers of SENP1 SUMO protease activity – biochemical, FRET, uHTS, primary screen (AID 624204).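 Note: 0% = enzyme with DMSO and 100% = no enzyme wells.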 To be noted: recombinant SENP1 catalytic domain, CyPet-SUMO1-YPet FRET cleavage; at 10 µM; hits give high values. The essentials: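 System: Recombinant human SENP1 catalytic domain, His6-tagged | Incubation: Enzyme reaction for 50 min at room temperature, dark | Medium: Tris pH 8 with BME, BSA, NP40 and catalase | Also added: 25 nM SUMO1 FRET substrate | Compound: 10 µM single point, 0.5% DMSO | Measured by: FRET fluorescence in CFP and YFP emission channels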
As for `O=[N+]([O-])c1cc(S(=O)(=O)Nc2cccc(Cl)c2)ccc1N=Nc1c(O)[nH]c2ccccc12`, the inhibition is 7.59% (inactive).

For the molecule `CC(C)=CCN1CCN(Cc2cc3ccccc3[nH]2)CC1CCO` (configuration not stated), the inhibition is -16.2% (inactive).

Regarding `CS(=O)(=O)Nc1ccccc1N=C(c1ccccc1)c1ccccc1`, the inhibition is 1.89% (inactive).

For `Cc1cccc(Nc2nnc(SCC(=O)c3c(N)n(C4CC4)c(=O)[nH]c3=O)s2)c1C`, the inhibition is 1.61% (inactive).

Turning to `CCCC1OC23CCCCC2C(C#N)(C#N)C1(C#N)C(=N)O3` (configuration not stated), the inhibition is -28.3% (inactive).

`CCn1nnnc1SCC(=O)c1ccc(C)cc1C`: the inhibition was 1.48% (inactive).

For `O=C1/C(=C/c2coc3ccc(O)cc3c2=O)SC(=S)N1c1ccccc1`, the inhibition is 46.8% (active).

Take `COc1ccccc1C1=CC(=O)C[C@H](c2ccc(F)cc2)C1`: the inhibition was 3.3% (inactive).

As for `COc1ccccc1-c1noc(CSc2nc(C)cc(=O)[nH]2)n1`, the inhibition is 0.334% (inactive).

As for `CCCCCn1nnnc1-c1nc2cc3ccccc3cc2[nH]c1=O`, the inhibition is 70.6% (active).

For the molecule `CC(=O)N(CC(O)CO)c1c(I)c(C(=O)NCC(O)CO)c(I)c(C(=O)NCC(O)CO)c1I` (configuration not stated), the inhibition was -0.483% (inactive).

As to `Cc1nn(-c2ccccc2)c(CC(C)(C)C(=O)O)c1C(=O)O`, the inhibition is 1.05% (inactive).

With `Nn1c(SCC(=O)Nc2nccs2)nncc1=O`, the inhibition is 2.89% (inactive).

Turning to `CC(C)n1cnc2c(NCc3ccccc3)cc(OCC3CCN(C)CC3)cc21`, the inhibition is -28.3% (inactive).

For the molecule `Cc1ccc(SC(=O)COc2ccc(C)c(C)c2)cc1`, the inhibition is 4.05% (inactive).

Regarding `Nn1c(SCc2ccccc2)nnc1C1CCCCC1`, the inhibition is 3.72% (inactive).

As to `O=C(Nc1ccc2c(c1)OCCO2)C1c2ccccc2OCC(=O)N1Cc1ccccn1` (configuration not stated), the inhibition was -6.74% (inactive).

With `CC(=O)NC1(c2cccc(F)c2)CCN(CC(=O)NC(C)C)CC1`, the inhibition was -0.563% (inactive).

For the molecule `CCN(C(=O)CSc1nnc2ccccn12)C1CCS(=O)(=O)C1` (configuration not stated), the inhibition was 0.95% (inactive).

`CC(C)c1cc(C(=O)N/N=C/c2ccoc2)c(O)c(C(C)C)c1`: the inhibition was 1.94% (inactive).

On to `CCOc1cc(/C=C2\SC(N3CCCC(C)C3)=NC2=O)ccc1O` (configuration not stated), for which the inhibition is 58.5% (active).

As to `Cc1ccc(-c2c(N)nc3ncccn23)cc1`, the inhibition is -17.5% (inactive).

Consider `CCCCn1c(-c2cccc(C)c2)nc2cc3[nH]c(=O)c(C(C)C)nc3cc21`, for which the inhibition was -46.9% (inactive).

As to `CCOC(=O)C1CCN(C(=O)CN2C(=O)c3cccnc3Oc3ccc(C)cc32)CC1`, the inhibition is 0.924% (inactive).

On to `CCc1ccc2ncc(C(=O)c3ccccc3)c(N3CCOCC3)c2c1`, for which the inhibition is -0.316% (inactive).

Regarding `COc1ccc(N2CCN(C(=O)c3ccc(N4CCCCS4(=O)=O)cc3)CC2)cc1`, the inhibition was -2.08% (inactive).

Take `CC(C)(C)c1cc(NC(=O)NN2CCOCC2)nn1-c1c(Cl)cc(Cl)cc1Cl`: the inhibition is 2.79% (inactive).

For `Cc1ccc(NC(=O)COC(=O)CCc2nc3ccccc3n2-c2ccccc2)c(C)c1`, the inhibition was 0.304% (inactive).

With `O=C(COC(=O)Cn1cnc2ccccc2c1=O)NCC12CC3CC(CC(C3)C1)C2`, the inhibition was -2.59% (inactive).

For `CCOC(=O)N1CCN(CC(=O)c2ccc3c(c2)CCN3)CC1`, the inhibition is -2.56% (inactive).

For the molecule `O=C(COC(=O)Cn1cnc2ccccc21)Nc1cccc2c1C(=O)c1ccccc1C2=O`, the inhibition is 49.1% (active).

Take `COc1ccc(C=C2CCC3C(CCCC34OCCO4)C2=O)cc1` (configuration not stated): the inhibition was 0.924% (inactive).

On to `COc1cc(/C=C2\CCCc3c2nc2ccccc2c3C(=O)O)cc(Cl)c1O`, for which the inhibition was 54.9% (active).

As for `O=C(C[C@H]1C[C@H]2c3cc(NS(=O)(=O)c4ccc(F)cc4)ccc3O[C@H]2[C@H](CO)O1)NCc1cc(F)ccc1F`, the inhibition is -0.578% (inactive).

For `COc1cc(Br)cc(/C=N/c2ncn[nH]2)c1O`, the inhibition was 10.2% (inactive).

For `COC(=O)c1ccc(NC(=O)CSc2nncn2-c2cccnc2)cc1`, the inhibition was -5.21% (inactive).

With `NS(=O)(=O)c1ccc(NC(=O)COC(=O)c2c3c(nc4ccccc24)/C(=C\c2ccc4c(c2)OCO4)CCC3)cc1`, the inhibition is -24.4% (inactive).

Take `CCC1OC(c2ccc([N+](=O)[O-])cc2)=Nc2ccccc21` (configuration not stated): the inhibition was -7.92% (inactive).

Turning to `O=C1CCC[C@@H]2CC(N3CCCCC3)C[C@@H]3CCN1[C@H]23` (some centres not stated), the inhibition is -1.06% (inactive).

For `CCOC(=O)/C(=N\Nc1cc(Cl)ccc1Cl)N1CCN(C)CC1`, the inhibition was 0.895% (inactive).

Regarding `COc1ccc(CC(=O)N[C@@H]2c3cc(OC)c(OC)cc3C[C@H]2OCc2ccccc2)cc1`, the inhibition was 2.95% (inactive).

On to `CCOc1ccc(-c2c(C)n([O-])c3c([n+]2=O)CCCC3)cc1`, for which the inhibition was 0.993% (inactive).

As for `CCCCN(C(=O)CSCC(=O)Nc1ccc(OC)cc1)c1c(N)n(CCC)c(=O)[nH]c1=O`, the inhibition is -2.42% (inactive).

Consider `COCCNc1nc2nonc2nc1N1CCCC1c1nccs1` (configuration not stated), for which the inhibition is -72.6% (inactive).

As for `O=C1C=C(c2cccc(Cl)c2)C[C@@H](c2ccc(F)cc2)C1`, the inhibition is 1.33% (inactive).

For `O=C(CN1CCN(S(=O)(=O)c2ccc(Br)cc2)CC1)Nc1ccccc1C(=O)c1ccccc1`, the inhibition is 0.864% (inactive).

As to `O=C(O)c1cc(S(=O)(=O)N2CCCCCC2)c(Cl)cc1Cl`, the inhibition is -0.414% (inactive).

With `C[C@H](C(=O)CC(=O)OC(C)(C)C)[C@H](O)c1ccc(C(F)(F)F)cc1`, the inhibition was 0.388% (inactive).

Take `COc1ccc(N2C(=O)C3C(C2=O)C(C(=O)c2ccccc2)N2CCCC32)cc1` (configuration not stated): the inhibition is 40% (active).

For the molecule `Cc1ccc2c(c1)nnc1nnc(SCC(=O)O)n12`, the inhibition is 73% (active).

In the case of `O=C(CNC(=O)c1ccc(Cl)cc1Cl)NCC(=O)Nc1ccccc1N1CCOCC1`, the inhibition is 4.8% (inactive).

In the case of `N#Cc1ccc(C(c2ccc(C#N)cc2)n2cncn2)cc1`, the inhibition was -1.95% (inactive).

Consider `Cc1cc(C(=O)N/N=C/c2ccc(N3CCOCC3)cc2)c(C)o1`, for which the inhibition is 33.5% (active).

Consider `N#Cc1ccc(C(C(=O)NCc2ccccc2)n2c(=O)c(-c3ccco3)nc3ccccc32)cc1` (configuration not stated), for which the inhibition is -62.9% (inactive).

Consider `COc1ncnc2c1N=C1CC(C)(C)CC(N)=C1S2`, for which the inhibition was 33.8% (active).

For `O=[N+]([O-])/C(N=Nc1ccccc1)=N\Nc1ccccc1`, the inhibition is 0.203% (inactive).

On to `Cc1ccc(NC(=O)[C@H](Cc2ccccc2)NC(=O)CC[C@H]2O[C@@H](n3ccc(=O)[nH]c3=O)[C@H](O)[C@@H]2O)cc1C`, for which the inhibition is 1.31% (inactive).

By inhibition is commonly meant the drop in the measured response relative to a control, in per cent.
